Source: ChEMBL document CHEMBL1144782, “Isoindolo[2,1-a]quinoxaline derivatives, novel potent antitumor agents with dual inhibition of tubulin polymerization and topoisomerase I” (2008)

Experiments:
Format in all cases: functional
NCI-H226 = assay: Antitumor activity against human NCI-H226 cells
Procedure, shortened: (§1)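 Run by the NCI in its in vitro disease-oriented screen of about 60 human tumour cell lines. For each line it reports pGI50 (50% net growth inhibition), pTGI (total growth inhibition) and pLC50 (50% net cell death), each as –log molar concentration. Where an effect was not reached within the tested range, the highest tested concentration was used.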

[1] = Antitumor activity against human NCI-H322 cells; procedure, shortened: as §1
NCI-H460 = assay: Antitumor activity against human NCI-H460 cells; procedure, shortened: as §1
NCI-H522 = assay: Antitumor activity against human NCI-H522 cells; procedure, shortened: as §1
HT-29 = assay: Antitumor activity against human HT29 cells; procedure, shortened: as §1
SW-620 = assay: Antitumor activity against human SW620 cells
Procedure, shortened: (§2)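 NCI 60-cell-line screen. Parameters were GI50 (50% net growth inhibition), TGI and LC50, each reported as –log molar concentration. Where an effect was not reached within the tested range, the highest tested concentration was used in the calculation.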

SF-268 [2] = assay: Antitumor activity against human SF268 cells; procedure, shortened: as §1
SF-295 = assay: Antitumor activity against human SF295 cells; procedure, shortened: as §1
SF-539 = assay: Antitumor activity against human SF539 cells; procedure, shortened: as §1
SNB-19 = assay: Antitumor activity against human SNB19 cells; procedure, shortened: as §1
SNB-75 = assay: Antitumor activity against human SNB75 cells; settings: Homo sapiens, SNB-75; procedure, shortened: as §1
SK-MEL-2 = assay: Antitumor activity against human SKMEL2 cells; procedure, shortened: as §1
SK-MEL-28 = assay: Antitumor activity against human SKMEL28 cells; procedure, shortened: as §1
UACC-257 = assay: Antitumor activity against human UACC257 cells; procedure, shortened: as §2
UACC-62 = assay: Antitumor activity against human UACC62 cells; procedure, shortened: as §2
IGROV-1 = assay: Antitumor activity against human IGROV1 cells; procedure, shortened: as §1
OVCAR-3 = assay: Antitumor activity against human OVCAR-3 cells; procedure, shortened: as §1
OVCAR-4 = assay: Antitumor activity against human OVCAR4 cells; procedure, shortened: as §1
OVCAR-5 = assay: Antitumor activity against human OVCAR5 cells; procedure, shortened: as §1
OVCAR-8 = assay: Antitumor activity against human OVCAR8 cells; procedure, shortened: as §1
SK-OV-3 = assay: Antitumor activity against human SKOV3 cells; procedure, shortened: as §1
786-0 = assay: Antitumor activity against human 786-0 cells; procedure, shortened: as §1
A498 = assay: Antitumor activity against human A498 cells; procedure, shortened: as §1
ACHN = assay: Antitumor activity against human ACHN cells; procedure, shortened: as §1
CAKI-1 = assay: Antitumor activity against human CAKI1 cells; procedure, shortened: as §1
RXF 393 = assay: Antitumor activity against human RXF393 cells; procedure, shortened: as §1
SF-268 [3] = assay: Cell viability against human SF268 cells at 10 uM
CCRF-CEM [4] = assay: Antitumor activity against human CCRF-CEM cells; procedure, shortened: as §1
RPMI-8226 = assay: Antitumor activity against human RPMI8226 cells; procedure, shortened: as §1
A549 = assay: Antitumor activity against human A549 cells; procedure, shortened: as §1
HOP-62 = assay: Antitumor activity against human HOP62 cells; procedure, shortened: as §1
SN12C = assay: Antitumor activity against human SN12C cells; procedure, shortened: as §1
TK-10 = assay: Antitumor activity against human TK10 cells; procedure, shortened: as §2
MCF7 [5] = assay: Antitumor activity against human MCF7 cells; procedure, shortened: as §1
[6] = Antitumor activity against human […] cells; procedure, shortened: as §1
Hs-578T = assay: Antitumor activity against human HS578T cells; procedure, shortened: as §1
MCF7 [7] = assay: Growth inhibition of human MCF7 cells after 72 hrs by MTT assay; settings: MCF7, 72 h
Procedure, shortened: (§3)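 Growth inhibition by MTT after 72 h incubation. Resistant sublines: LoVoDoxo and MCF-7 MDR were kept in 0.1 µg/mL doxorubicin; CEMVbl-100 was selected against vinblastine. GI50 given as mean ± SEM of three independent experiments. Resistance index is resistant-line GI50 over parental GI50.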

MCF7 [8] = assay: Growth inhibition of human multidrug-resistant MCF7 cells after 72 hrs by MTT assay; settings: MCF7, 72 h; procedure, shortened: as §3
MCF7 [9] = assay: Resistance index, Ratio of GI50 for human multidrug-resistant MCF7 cells to GI50 for human MCF7 cells; procedure, shortened: as §3
CCRF-CEM [10] = assay: Resistance index, Ratio of GI50 for human vinblastine-resistant CEM cells to GI50 for human CEM cells
[11] = read-out: Log LC50 (the source's name) (converted)

COc1ccc2c(c1)[nH]c(=O)c1c3ccccc3cn21
GI50 (NCI-H226): 45.7 nM | LC50 (50% net cell kill) (NCI-H226): > 100000 nM | TGI (NCI-H226; read-out: pTGI (converted)): 525 nM | GI50 [1]: 83.2 nM | LC50 (50% net cell death) [1]: 7760 nM | TGI ([1]; read-out: pTGI (converted)): 2570 nM | GI50 (NCI-H460): 34.7 nM | CC50 (NCI-H460; [11]): 5130 nM | TGI (NCI-H460; read-out: pTGI (converted)): 1120 nM | GI50 (NCI-H522): 60.3 nM | CC50 (NCI-H522; [11]): 10000 nM | TGI (NCI-H522; read-out: pTGI (converted)): 2290 nM | GI50 (HT-29): 33.9 nM | LC50 (HT-29): > 100000 nM | TGI (HT-29; read-out: pTGI (converted)): 1480 nM | GI50 (SW-620): 26.3 nM | CC50 (SW-620; [11]): 4170 nM | TGI (SW-620; read-out: pTGI (converted)): 1410 nM | GI50 (SF-268 [2]): 74.1 nM | CC50 (SF-268 [2]; [11]): 87100 nM | TGI (SF-268 [2]; read-out: pTGI (converted)): 2950 nM | GI50 (SF-295): 26.9 nM | CC50 (SF-295; [11]): 4170 nM | TGI (SF-295; read-out: pTGI (converted)): 1050 nM | GI50 (SF-539): 22.9 nM | LC50 (50% net cell kill) (SF-539): 2750 nM | TGI (SF-539; read-out: pTGI (converted)): 70.8 nM | GI50 (SNB-19): 38.9 nM | CC50 (SNB-19; [11]): > 100000 nM | TGI (SNB-19; read-out: pTGI (converted)): 4070 nM | GI50 (SNB-75): 27.5 nM | LC50 (SNB-75): > 100000 nM | TGI (SNB-75; read-out: pTGI (converted)): 83.2 nM | GI50 (SK-MEL-2): 158 nM | LC50 (SK-MEL-2): 7760 nM | TGI (SK-MEL-2; read-out: pTGI (converted)): 2510 nM | GI50 (SK-MEL-28): 52.5 nM | CC50 (SK-MEL-28; [11]): 6610 nM | TGI (SK-MEL-28; read-out: pTGI (converted)): 2510 nM | GI50 (UACC-257): 5130 nM | LC50 (UACC-257): 74100 nM | TGI (UACC-257; read-out: pTGI (converted)): 30900 nM | GI50 (UACC-62): 74.1 nM | LC50 (UACC-62): 4370 nM | TGI (UACC-62; read-out: pTGI (converted)): 1910 nM | GI50 (IGROV-1): 74.1 nM | CC50 (IGROV-1; [11]): 8510 nM | TGI (IGROV-1; read-out: pTGI (converted)): 2290 nM | GI50 (OVCAR-3): 22.4 nM | LC50 (50% net cell death) (OVCAR-3): 2880 nM | TGI (OVCAR-3; read-out: pTGI (converted)): 64.6 nM | GI50 (OVCAR-4): 91.2 nM | LC50 (50% net cell kill) (OVCAR-4): > 100000 nM | TGI (OVCAR-4; read-out: pTGI (converted)): 5130 nM | GI50 (OVCAR-5): 100 nM | LC50 (50% net cell death) (OVCAR-5): 77600 nM | TGI (OVCAR-5; read-out: pTGI (converted)): 7940 nM | GI50 (OVCAR-8): 57.5 nM | LC50 (50% net cell death) (OVCAR-8): > 100000 nM | TGI (OVCAR-8; read-out: pTGI (converted)): 2340 nM | GI50 (SK-OV-3): 38.9 nM | LC50 (50% net cell kill) (SK-OV-3): 8510 nM | TGI (SK-OV-3; read-out: pTGI (converted)): 1620 nM | GI50 (786-0): 41.7 nM | CC50 (786-0; [11]): 4570 nM | TGI (786-0; read-out: pTGI (converted)): 1860 nM | GI50 (A498): 22.4 nM | CC50 (A498; [11]): > 100000 nM | TGI (A498; read-out: pTGI (converted)): 1350 nM | GI50 (ACHN): 126 nM | LC50 (50% net cell kill) (ACHN): 4370 nM | TGI (ACHN; read-out: pTGI (converted)): 1820 nM | GI50 (CAKI-1): 35.5 nM | LC50 (CAKI-1): 5130 nM | TGI (CAKI-1; read-out: pTGI (converted)): 2000 nM | GI50 (RXF 393): 20.4 nM | CC50 (RXF 393; [11]): > 100000 nM | TGI (RXF 393; read-out: pTGI (converted)): 3160 nM | Activity (SF-268 [3]): 1% | GI50 (CCRF-CEM [4]): 30.2 nM | LC50 (CCRF-CEM [4]): > 100000 nM | TGI (CCRF-CEM [4]; read-out: pTGI (converted)): 1450 nM | GI50 (RPMI-8226): 36.3 nM | CC50 (RPMI-8226; [11]): 6920 nM | TGI (RPMI-8226; read-out: pTGI (converted)): 1410 nM | GI50 (A549): 67.6 nM | CC50 (A549; [11]): 6030 nM | TGI (A549; read-out: pTGI (converted)): 1660 nM | GI50 (HOP-62): 30.9 nM | LC50 (50% net cell death) (HOP-62): 3890 nM | TGI (HOP-62; read-out: pTGI (converted)): 1230 nM | GI50 (SN12C): 57.5 nM | LC50 (SN12C): > 100000 nM | TGI (SN12C; read-out: pTGI (converted)): 2090 nM | GI50 (TK-10): 513 nM | CC50 (TK-10; [11]): 6610 nM | TGI (TK-10; read-out: pTGI (converted)): 2450 nM | GI50 (MCF7 [5]): 28.2 nM | LC50 (50% net cell kill) (MCF7 [5]): 5500 nM | TGI (MCF7 [5]; read-out: pTGI (converted)): 1450 nM | GI50 [6]: 56.2 nM | LC50 [6]: 3090 nM | TGI ([6]; read-out: pTGI (converted)): 741 nM | GI50 (Hs-578T): 51.3 nM | CC50 (Hs-578T; [11]): > 100000 nM | TGI (Hs-578T; read-out: pTGI (converted)): 2690 nM | GI50 (MCF7 [7]): 170 nM | GI50 (MCF7 [8]): 150 nM | RatioGI50 (MCF7 [9]): 0.9 | RatioGI50 (CCRF-CEM [10]): 1
